# Assay results published in ChEMBL document CHEMBL1127547, “Synthesis and biological activities of a new set of irreversibly acting 2-(4'-isothiocyanatobenzyl)imidazoline analogs in rat thoracic aorta” (J Med Chem, 1994).
# Values joined by “and” are separate entries in the source; they are usually repeats but may differ in a detail not shown here. Equal entries are not always repeated.
# Species: Rattus norvegicus
# Assay: Percent of maximal contractile response to compound in rat thoracic aorta strips in the presence of PBZ and CIR
# Settings: not given
row,SMILES,Emax
1,S=C=Nc1ccc(CCC2=NCCN2)cc1,100%
2,S=C=Nc1ccc(OCC2=NCCN2)cc1,117%
3,S=C=Nc1ccc(Cc2ncc[nH]2)cc1,102%

# Species: Rattus norvegicus
# Assay: Concentration that produces 50% of the maximal response to compound in rat thoracic aorta strips in the presence of PBZ and IDA
# Settings: not given
row,SMILES,EC50
1,S=C=Nc1ccc(OCC2=NCCN2)cc1,16.1 µM

# Species: Rattus norvegicus
# Assay: Concentration that produces 50% of the maximal response to compound in rat thoracic aorta strips in the presence of PBZ and IDA at 0.1 uM
# Type: functional
# Settings: not given
# Outline: (§1)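 Strips were exposed to 30 nM PBZ for 20 min, washed out, then held in idazoxan for 1 h: 0.1 μM or 1 μM. Analog-induced contractions were read 20–30 min after addition and expressed against the 30 μM phenylephrine maximum obtained before treatment.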
row,SMILES,EC50
1,S=C=Nc1ccc(CC2=NCCN2)cc1,54 µM

# Species: Rattus norvegicus
# Assay: Concentration that produces 50% of the maximal response to compound without phenoxybenzamine pretreatment on rat thoracic aorta strips
# Type: functional
# Settings: not given
# Outline: (§2)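 Helically cut thoracic aorta strips from male Sprague-Dawley rats (300–450 g) in a 10-mL water-jacketed bath of physiological salt solution. After 1 h equilibration, strips were primed with 10^-8 M phenylephrine, and a phenylephrine curve (10^-9 to 3×10^-5 M) was run. Cumulative analog curves were read 20–30 min after each addition. Emax is given relative to the 30 μM phenylephrine maximum. Mean ± SEM, n = 4–7.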
row,SMILES,EC50
1,O=C(CCl)Nc1ccc(CC2=NCCN2)cc1,116 µM
2,Cc1ccc(CC2=NCCN2)cc1,57 µM
3,CN(C)CCc1ccc(N=C=S)cc1,41 µM
4,S=C=Nc1ccc(CC2=NCCN2)cc1,48 µM
5,S=C=Nc1ccc(CC2=NCCN2)cc1I,10 µM
6,O=C(CI)Nc1ccc(CC2=NCCN2)cc1,47 µM
7,S=C=Nc1ccc(CCC2=NCCN2)cc1,29 µM
8,S=C=Nc1ccc(OCC2=NCCN2)cc1,69 µM
9,S=C=Nc1ccc(Cc2ncc[nH]2)cc1,31 µM
10,Nc1ccc(CC2=NCCN2)cc1,3 µM

# Species: Rattus norvegicus
# Assay: Percent of maximal contractile response to compound in rat thoracic aorta strips in the presence of PBZ and IDA at 0.1 uM
# Settings: not given
# Outline: as §1
row,SMILES,Emax
1,S=C=Nc1ccc(CC2=NCCN2)cc1,104%

# Species: Rattus norvegicus
# Assay: Percent of maximal contractile response to compound with phenoxybenzamine pretreatment on rat thoracic aorta strips
# Settings: not given
# Outline: (§3)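 Rat aortic strips (male Sprague-Dawley) were pretreated with phenoxybenzamine 3×10^-6 M for 20 min and washed before cumulative analog curves were run. Responses were taken 20–30 min after each addition. Maximal contraction is expressed relative to 30 μM phenylephrine, obtained before pretreatment. Mean ± SEM, n = 4–7; Student's t test against the untreated control.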
row,SMILES,Emax
1,O=C(CCl)Nc1ccc(CC2=NCCN2)cc1,32%
2,Cc1ccc(CC2=NCCN2)cc1,5%
3,CN(C)CCc1ccc(N=C=S)cc1,113%
4,S=C=Nc1ccc(CC2=NCCN2)cc1,100%
5,S=C=Nc1ccc(CC2=NCCN2)cc1I,28%
6,O=C(CI)Nc1ccc(CC2=NCCN2)cc1,13%
7,S=C=Nc1ccc(CCC2=NCCN2)cc1,102%
8,S=C=Nc1ccc(OCC2=NCCN2)cc1,117%
9,S=C=Nc1ccc(Cc2ncc[nH]2)cc1,68%
10,Nc1ccc(CC2=NCCN2)cc1,9%

# Species: Rattus norvegicus
# Assay: Concentration that produces 50% of the maximal response to compound with phenoxybenzamine pretreatment on rat thoracic aorta strips
# Type: functional
# Settings: not given
# Outline: as §3
row,SMILES,EC50
1,O=C(CCl)Nc1ccc(CC2=NCCN2)cc1,129 µM
2,CN(C)CCc1ccc(N=C=S)cc1,33 µM
3,S=C=Nc1ccc(CC2=NCCN2)cc1,52 µM
4,S=C=Nc1ccc(CC2=NCCN2)cc1I,58 µM
5,S=C=Nc1ccc(CCC2=NCCN2)cc1,29 µM
6,S=C=Nc1ccc(OCC2=NCCN2)cc1,47 µM
7,S=C=Nc1ccc(Cc2ncc[nH]2)cc1,36 µM
8,Nc1ccc(CC2=NCCN2)cc1,31 µM

# Species: Rattus norvegicus
# Assay: Concentration that produces 50% of the maximal response to compound in rat thoracic aorta strips in the presence of calcium deficient buffer
# Type: functional
# Settings: not given
# Outline: (§4)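 Cumulative analog concentration-response curves were run on rat thoracic aorta strips in calcium-deficient PSS. Responses were read 35–45 min after each addition. Emax is relative to the maximal contraction of the compound alone in normal PSS. Mean ± SEM, n = 3–4; paired t test.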
row,SMILES,EC50
1,S=C=Nc1ccc(CC2=NCCN2)cc1,12.7 µM

# Species: Rattus norvegicus
# Assay: Concentration that produces 50% of the maximal response to compound in rat thoracic aorta strips in the presence of PBZ and IDA at 1 uM
# Type: functional
# Settings: not given
# Outline: as §1
row,SMILES,EC50
1,S=C=Nc1ccc(CC2=NCCN2)cc1,54 µM

# Species: Rattus norvegicus
# Assay: Percent of maximal contractile response to compound in rat thoracic aorta strips presence of PBZ and CIR
# Settings: not given
row,SMILES,Emax
1,S=C=Nc1ccc(CC2=NCCN2)cc1,94%

# Species: Rattus norvegicus
# Assay: Percent of maximal contractile response to compound in rat thoracic aorta strips in the presence of PBZ and IDA at 1 uM
# Settings: not given
# Outline: as §1
row,SMILES,Emax
1,S=C=Nc1ccc(CC2=NCCN2)cc1,105%

# Species: Rattus norvegicus
# Assay: Concentration that produces 50% of the maximal response to compound in rat thoracic aorta strips
# Type: functional
# Settings: not given
# Outline: as §2
row,SMILES,EC50
1,CN(C)CCc1ccc(N=C=S)cc1,16.9 µM and 16.3 µM
2,S=C=Nc1ccc(CC2=NCCN2)cc1,45 µM and 5.8 µM

# Same assay, conditions: Rattus norvegicus, Thoracic aorta
row,SMILES,EC50
1,CN(C)CCc1ccc(N=C=S)cc1,16.8 µM
2,S=C=Nc1ccc(CCC2=NCCN2)cc1,18.3 µM
3,S=C=Nc1ccc(OCC2=NCCN2)cc1,17.2 µM
4,S=C=Nc1ccc(Cc2ncc[nH]2)cc1,28.6 µM

# Species: Rattus norvegicus
# Assay: Concentration that produces 50% of the maximal response to compound in rat thoracic aorta strips in the presence of verapamil
# Type: functional
# Settings: not given
# Outline: (§5)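 Verapamil was given for 60 min before cumulative analog curves on rat aortic strips; the methods give 10^-5 M and the table footnote gives 10^-6 M. Responses were read 35–45 min after each addition. Emax is relative to the compound's own maximal contraction without verapamil. Mean ± SEM, n = 3–4.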
row,SMILES,EC50
1,S=C=Nc1ccc(CC2=NCCN2)cc1,21.4 µM

# Species: Rattus norvegicus
# Assay: Concentration that produces 50% of the maximal response to compound in rat thoracic aorta strips in the presence of PBZ and CIR
# Type: functional
# Settings: not given
row,SMILES,EC50
1,S=C=Nc1ccc(CC2=NCCN2)cc1,43 µM
2,S=C=Nc1ccc(CCC2=NCCN2)cc1,14.9 µM
3,S=C=Nc1ccc(OCC2=NCCN2)cc1,16.4 µM
4,S=C=Nc1ccc(Cc2ncc[nH]2)cc1,25.5 µM

# Species: Rattus norvegicus
# Assay: Percent of maximal contractile response to compound in rat thoracic aorta strips in the presence of calcium deficient buffer
# Settings: not given
# Outline: as §4
row,SMILES,Emax
1,S=C=Nc1ccc(CC2=NCCN2)cc1,34%

# Species: Rattus norvegicus
# Assay: Percent of maximal contractile response to compound in rat thoracic aorta strips v
# Settings: not given
row,SMILES,Emax
1,S=C=Nc1ccc(OCC2=NCCN2)cc1,110%

# Species: Rattus norvegicus
# Assay: Concentration that produces 50% of the maximal response to compound in rat thoracic aorta strips in the presence of nifedipine
# Type: functional
# Settings: not given
# Outline: (§6)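 Aortic strips were pretreated with nifedipine 10^-6 M for 60 min. The stock was 0.01 M in EtOH, diluted in 0.01 M sodium phosphate, pH 7.4. Cumulative analog curves followed, read 35–45 min after each addition. Emax is expressed relative to the compound alone. Mean ± SEM, n = 3–4; paired comparison.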
row,SMILES,EC50
1,CN(C)CCc1ccc(N=C=S)cc1,48.5 µM
2,S=C=Nc1ccc(CC2=NCCN2)cc1,19.8 µM
3,S=C=Nc1ccc(CCC2=NCCN2)cc1,67 µM
4,S=C=Nc1ccc(OCC2=NCCN2)cc1,52.1 µM
5,S=C=Nc1ccc(Cc2ncc[nH]2)cc1,38.9 µM

# Species: Rattus norvegicus
# Assay: Percent of maximal contractile response to compound in rat thoracic aorta strips
# Settings: Rattus norvegicus, Thoracic aorta; read-out: Emax
# Outline: as §2
row,SMILES,Emax
1,CN(C)CCc1ccc(N=C=S)cc1,100%
2,S=C=Nc1ccc(CC2=NCCN2)cc1,100%
3,S=C=Nc1ccc(CCC2=NCCN2)cc1,100%
4,S=C=Nc1ccc(OCC2=NCCN2)cc1,100%
5,S=C=Nc1ccc(Cc2ncc[nH]2)cc1,100%

# Same assay, conditions: rat, in vitro
row,SMILES,Emax
1,CN(C)CCc1ccc(N=C=S)cc1,91% and 94%
2,S=C=Nc1ccc(CC2=NCCN2)cc1,100%

# Species: Rattus norvegicus
# Assay: Percent of maximal contractile response to compound without phenoxybenzamine pretreatment on rat thoracic aorta strips
# Settings: not given
# Outline: as §2
row,SMILES,Emax
1,O=C(CCl)Nc1ccc(CC2=NCCN2)cc1,41%
2,Cc1ccc(CC2=NCCN2)cc1,14%
3,CN(C)CCc1ccc(N=C=S)cc1,98%
4,S=C=Nc1ccc(CC2=NCCN2)cc1,118%
5,S=C=Nc1ccc(CC2=NCCN2)cc1I,31%
6,O=C(CI)Nc1ccc(CC2=NCCN2)cc1,25%
7,S=C=Nc1ccc(CCC2=NCCN2)cc1,107%
8,S=C=Nc1ccc(OCC2=NCCN2)cc1,108%
9,S=C=Nc1ccc(Cc2ncc[nH]2)cc1,70%
10,Nc1ccc(CC2=NCCN2)cc1,69%

# Species: Rattus norvegicus
# Assay: Percent of maximal contractile response to compound in rat thoracic aorta strips in the presence of verapamil
# Settings: not given
# Outline: as §5
row,SMILES,Emax
1,S=C=Nc1ccc(CC2=NCCN2)cc1,48%

# Species: Rattus norvegicus
# Assay: Percent of maximal contractile response to compound in rat thoracic aorta strips in the presence of PBZ and IDA
# Settings: not given
# Outline: (§7)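 Rat aortic strips were given PBZ for 20 min, then washed out and exposed to idazoxan for 60 min before cumulative analog curves (3×10^-8–10^-4 M). Readings were taken 35–45 min after each addition. Response is expressed as % of the 30 μM phenylephrine maximum. Mean ± SEM, n = 3–4.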
row,SMILES,Emax
1,S=C=Nc1ccc(CCC2=NCCN2)cc1,114%
2,S=C=Nc1ccc(Cc2ncc[nH]2)cc1,79%

# Species: Rattus norvegicus
# Assay: Percent of maximal contractile response to compound in rat thoracic aorta strips in the presence of nifedipine
# Settings: not given
# Outline: as §6
row,SMILES,Emax
1,CN(C)CCc1ccc(N=C=S)cc1,29%
2,S=C=Nc1ccc(CC2=NCCN2)cc1,42%
3,S=C=Nc1ccc(CCC2=NCCN2)cc1,21%
4,S=C=Nc1ccc(OCC2=NCCN2)cc1,11%
5,S=C=Nc1ccc(Cc2ncc[nH]2)cc1,35%

# Species: Rattus norvegicus
# Assay: Concentration that produces 50% of the maximal response to compound in rat thoracic aorta strips in the presence of PBZ and IDA
# Type: functional
# Settings: not given
# Outline: as §7
row,SMILES,EC50
1,S=C=Nc1ccc(CCC2=NCCN2)cc1,18.1 µM
2,S=C=Nc1ccc(Cc2ncc[nH]2)cc1,40.9 µM
